Source: ChEMBL document CHEMBL1132183 (J Med Chem, 1999)

Key:
[1] = target: T1, 5-hydroxytryptamine receptor 1A (Homo sapiens) (UniProt P08908); settings: HeLa
T1 sequence (whole entry): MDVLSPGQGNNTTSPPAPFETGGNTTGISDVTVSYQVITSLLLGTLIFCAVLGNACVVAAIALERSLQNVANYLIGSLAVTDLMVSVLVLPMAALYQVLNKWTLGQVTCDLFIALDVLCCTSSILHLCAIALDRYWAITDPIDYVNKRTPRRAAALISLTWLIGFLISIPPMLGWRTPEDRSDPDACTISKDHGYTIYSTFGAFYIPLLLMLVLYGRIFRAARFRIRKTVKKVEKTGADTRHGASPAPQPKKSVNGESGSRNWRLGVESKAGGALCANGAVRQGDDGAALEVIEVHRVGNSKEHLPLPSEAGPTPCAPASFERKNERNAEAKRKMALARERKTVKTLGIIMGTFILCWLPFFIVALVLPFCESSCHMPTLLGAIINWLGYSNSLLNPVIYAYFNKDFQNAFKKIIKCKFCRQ

D(2) dopamine receptor = D(2) dopamine receptor (Rattus norvegicus, UniProt P61169); experiment: Displacement of [3H]spiperone from rat brain Dopamine receptor D2
D(2) dopamine receptor, sequence (P61169 whole entry): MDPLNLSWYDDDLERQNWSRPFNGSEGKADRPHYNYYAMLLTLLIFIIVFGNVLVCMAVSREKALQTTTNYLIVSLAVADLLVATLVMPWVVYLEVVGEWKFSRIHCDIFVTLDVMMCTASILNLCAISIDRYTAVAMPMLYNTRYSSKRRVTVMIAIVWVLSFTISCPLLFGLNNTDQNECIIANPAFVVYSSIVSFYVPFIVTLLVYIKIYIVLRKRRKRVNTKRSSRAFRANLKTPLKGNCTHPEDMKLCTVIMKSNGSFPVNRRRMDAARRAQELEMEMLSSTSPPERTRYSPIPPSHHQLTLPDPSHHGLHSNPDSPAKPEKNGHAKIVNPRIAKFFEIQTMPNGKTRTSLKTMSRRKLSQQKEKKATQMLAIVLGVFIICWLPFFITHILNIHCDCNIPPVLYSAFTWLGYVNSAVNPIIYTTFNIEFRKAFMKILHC
How it was run: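 Striata from male Sprague–Dawley rats homogenized in Tris-HCl pH 7.4. Buffer held 10 μM pargiline, 0.1% ascorbic acid, 120 mM NaCl, 5 mM KCl, 2 mM CaCl2, 1 mM MgCl2. Incubated with 0.2–0.6 nM [3H]spiperone for 15 min at 37 °C. Nonspecific binding defined with 1 μM (+)-butaclamol. Filtration, scintillation counting. Ki by Cheng–Prusoff.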

[2] = target: T1, 5-hydroxytryptamine receptor 1A (Homo sapiens); settings: HeLa; remark: listed apart in the source
[3] = target: Serotonin 2 (5-HT2) receptor (Rattus norvegicus, UniProt P30994+P08909+P14842); experiment: Displacement of [3H]ketanserin from rat brain 5-hydroxytryptamine 2 receptor
How it was run: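 Rat cerebral cortex membranes (male Sprague–Dawley) in Tris-HCl pH 7.4 with 10 μM pargiline and 0.1% ascorbic acid were incubated 20 min at 37 °C with 0.7–1.3 nM [3H]ketanserin (5-HT2A). Nonspecific binding was defined by 2 μM ketanserin. Bound label was counted after filtration, and Ki was derived by Cheng–Prusoff.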

[4] = target: T2, Adrenergic receptor alpha-2 (Rattus norvegicus, UniProt P22086+P19328+P22909); experiment: Displacement of [3H]rauwolscine from rat brain Alpha-2 adrenergic receptor
T2 sequence (P22086 whole entry): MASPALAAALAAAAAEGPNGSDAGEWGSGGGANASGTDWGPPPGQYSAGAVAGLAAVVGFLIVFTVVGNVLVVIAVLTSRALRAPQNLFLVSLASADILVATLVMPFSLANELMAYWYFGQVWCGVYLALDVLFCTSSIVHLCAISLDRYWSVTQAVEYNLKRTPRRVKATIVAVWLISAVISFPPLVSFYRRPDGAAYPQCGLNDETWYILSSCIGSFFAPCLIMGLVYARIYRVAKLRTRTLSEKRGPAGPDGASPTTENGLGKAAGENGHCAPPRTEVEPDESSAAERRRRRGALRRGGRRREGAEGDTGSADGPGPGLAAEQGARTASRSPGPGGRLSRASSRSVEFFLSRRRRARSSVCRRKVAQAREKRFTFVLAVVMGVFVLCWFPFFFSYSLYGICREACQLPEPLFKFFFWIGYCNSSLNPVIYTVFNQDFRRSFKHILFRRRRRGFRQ
T2 sequence (P19328 whole entry): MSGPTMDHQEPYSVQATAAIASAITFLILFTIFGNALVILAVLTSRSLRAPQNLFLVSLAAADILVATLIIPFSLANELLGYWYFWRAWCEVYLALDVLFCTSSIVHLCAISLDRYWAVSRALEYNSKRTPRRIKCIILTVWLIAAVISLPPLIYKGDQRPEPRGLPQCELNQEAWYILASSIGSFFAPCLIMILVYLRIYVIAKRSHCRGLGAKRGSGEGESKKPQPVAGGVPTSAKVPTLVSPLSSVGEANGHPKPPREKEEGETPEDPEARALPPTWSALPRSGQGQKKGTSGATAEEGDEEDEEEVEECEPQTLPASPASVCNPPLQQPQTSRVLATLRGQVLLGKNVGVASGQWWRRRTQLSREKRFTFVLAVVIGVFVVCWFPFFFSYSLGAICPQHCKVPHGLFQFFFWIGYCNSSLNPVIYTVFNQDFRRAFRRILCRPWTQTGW
T2 sequence (P22909 whole entry): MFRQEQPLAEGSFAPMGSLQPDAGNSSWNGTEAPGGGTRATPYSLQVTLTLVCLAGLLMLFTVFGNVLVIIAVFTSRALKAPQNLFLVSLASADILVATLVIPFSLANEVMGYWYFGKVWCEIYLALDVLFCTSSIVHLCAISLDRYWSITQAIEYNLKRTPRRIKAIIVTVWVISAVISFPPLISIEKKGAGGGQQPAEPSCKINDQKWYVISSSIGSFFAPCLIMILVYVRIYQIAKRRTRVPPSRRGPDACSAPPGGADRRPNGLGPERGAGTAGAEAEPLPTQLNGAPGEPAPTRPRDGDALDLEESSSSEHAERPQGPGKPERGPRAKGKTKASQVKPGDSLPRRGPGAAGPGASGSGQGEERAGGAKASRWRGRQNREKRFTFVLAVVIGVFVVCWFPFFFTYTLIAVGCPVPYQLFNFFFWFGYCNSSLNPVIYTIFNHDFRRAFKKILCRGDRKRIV
How it was run: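 Rat cerebral cortex membranes (male Sprague–Dawley) were washed in Tris-HCl pH 7.4 and resuspended with 10 μM pargiline and 0.1% ascorbic acid. They were incubated 30 min at 25 °C with 0.5–1.5 nM [3H]rauwolscine. Nonspecific binding was taken with 10 μM phentolamine. Filtration and scintillation counting followed, and Ki was obtained by Cheng–Prusoff.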

[5] = target: T3, Alpha-1B adrenergic receptor (Rattus norvegicus) (UniProt P15823); experiment: Antagonism of Alpha-1B adrenergic receptor subtype (-)-phenylephrine-induced contraction of rat spleen; type: functional, tissue-based
T3 sequence (whole entry): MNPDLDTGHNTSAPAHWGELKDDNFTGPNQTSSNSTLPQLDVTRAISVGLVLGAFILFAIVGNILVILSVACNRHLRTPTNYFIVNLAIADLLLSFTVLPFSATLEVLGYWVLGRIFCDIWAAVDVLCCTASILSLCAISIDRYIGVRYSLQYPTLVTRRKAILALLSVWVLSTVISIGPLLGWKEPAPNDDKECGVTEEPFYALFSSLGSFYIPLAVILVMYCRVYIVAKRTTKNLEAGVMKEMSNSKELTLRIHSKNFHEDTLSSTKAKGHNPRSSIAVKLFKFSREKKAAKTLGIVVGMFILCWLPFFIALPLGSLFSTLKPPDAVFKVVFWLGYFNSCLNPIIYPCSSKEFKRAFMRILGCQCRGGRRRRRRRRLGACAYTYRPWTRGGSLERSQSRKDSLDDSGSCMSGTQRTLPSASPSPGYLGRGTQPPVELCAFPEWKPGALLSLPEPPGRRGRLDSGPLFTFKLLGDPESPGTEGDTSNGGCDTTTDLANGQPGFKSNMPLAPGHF
How it was run: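 Rat spleen, isometric cumulative (–)-phenylephrine curves at 30-min intervals; first discarded, second taken as control. Antagonist was equilibrated 30 min before the next curve.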

[6] = target: T4, Alpha-1B adrenergic receptor (Homo sapiens, UniProt P35368); experiment: Displacement of [3H]prazosin from human cloned Alpha-1B adrenergic receptor
T4 sequence (P35368 whole entry): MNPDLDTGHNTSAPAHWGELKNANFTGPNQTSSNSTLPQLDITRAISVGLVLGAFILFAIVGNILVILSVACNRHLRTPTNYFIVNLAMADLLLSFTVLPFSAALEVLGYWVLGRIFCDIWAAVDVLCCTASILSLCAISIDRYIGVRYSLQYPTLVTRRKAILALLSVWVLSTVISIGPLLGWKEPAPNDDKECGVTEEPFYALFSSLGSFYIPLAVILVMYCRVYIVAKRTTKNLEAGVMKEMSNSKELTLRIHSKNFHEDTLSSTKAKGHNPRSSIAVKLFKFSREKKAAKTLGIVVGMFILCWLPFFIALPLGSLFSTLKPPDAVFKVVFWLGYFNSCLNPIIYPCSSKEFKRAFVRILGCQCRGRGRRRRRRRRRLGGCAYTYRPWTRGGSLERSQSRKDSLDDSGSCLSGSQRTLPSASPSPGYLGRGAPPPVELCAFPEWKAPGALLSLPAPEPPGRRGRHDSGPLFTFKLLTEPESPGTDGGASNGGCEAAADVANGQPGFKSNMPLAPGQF
How it was run: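 CHO cells stably transfected with each human α1 subtype; 30 μg membrane protein in 50 mM Tris-HCl pH 7.4 with 0.1–0.4 nM [3H]prazosin, 30 min at 25 °C. Competitors 1 pM–10 μM. Nonspecific binding defined with 10 μM phentolamine. Filtration, scintillation counting. Ki by Cheng–Prusoff; 2–3 experiments in triplicate.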

SMILES | pD2 [1] | Log Ki [3] | Log Ki [4] | also measured
NCCc1c[nH]c2ccc(O)cc12 | 7.3 |  |  | 
COc1ccccc1N1CCN(CCN2C(=O)CC3(CCCC3)CC2=O)CC1 [BMY-7378] |  | -6.31 | -5.93 | Ki (D(2) dopamine receptor): 49 nM; pD2 [2]: 9.27; pKb [5]: 7.55
NCCc1c[nH]c2ccc(C(N)=O)cc12 | 8.45 |  |  | 
CCCN(CCC)C1CCc2cccc(O)c2C1 (stereo unspecified) [8-OH-DPAT] |  | < -6 | -6.08 | Log Ki (D(2) dopamine receptor): < -6; Ki [6]: > 1000 nM
